Test results reported in ChEMBL document CHEMBL1629700, “Assessment of oritavancin serum protein binding across species” (Antimicrob Agents Chemother, 2010).

Legend:
[1] = Protein binding in human serum by broth microdilution method; assay type: ADME, cell-free; conditions: read-out: PB (converted)
Outline: (§1)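 Pooled serum (dog: beagle) and its ultrafiltrate (50 kDa cutoff, excludes albumin) were used. Broth microdilution MICs against S. aureus ATCC 29213 were read with arithmetic drug dilutions, made in CAMHB with 0.002% polysorbate-80, in 95% serum or 95% ultrafiltrate plus 5% CAMHB. % bound = (1 − mean MIC ultrafiltrate/mean MIC serum) × 100. Human, rat and dog used 8 replicates; mouse used 4–8.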

[2] = tested on: Staphylococcus aureus; test: Antibacterial activity against Staphylococcus aureus ATCC 29213 grown in CAMHB medium by broth microdilution method in presence of 50 ug/ml CaCl2 and 95% mouse serum; assay type: functional
Outline: (§2)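 Broth microdilution MIC run in a matrix of 95% pooled serum, or 95% ultrafiltrate of that serum (50 kDa cutoff, albumin excluded), plus 5% CAMHB. Arithmetic dilutions ran from 20 to 0.3 μg/ml in CAMHB with 50 μg/ml CaCl2. Means came from 8 replicates (mouse 4 to 8). Beagle dog serum was used for dog.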

[3] = tested on: Staphylococcus aureus; test: Antibacterial activity against Staphylococcus aureus ATCC 29213 grown in CAMHB medium by broth microdilution method in presence of 50 ug/ml CaCl2; assay type: functional
Outline: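 Broth microdilution per CLSI M7-A8 in cation-adjusted Mueller-Hinton broth with 50 μg/ml CaCl2. Arithmetic dilution steps of 5 μg/ml from 20 to 10 μg/ml, 1 μg/ml from 10 to 2, 0.5 μg/ml from 2 to 1, and 0.1 μg/ml from 1 to 0.3 μg/ml. Mean of 8 replicates.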

[4] = tested on: Staphylococcus aureus; test: Ratio of MIC for Staphylococcus aureus ATCC 29213 grown in CAMHB medium in presence of 95% human serum to MIC for Staphylococcus aureus ATCC 29213 in presence of 95% human serum ultrafiltrate; assay type: functional
Outline: (§3)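 The fold increase is the mean arithmetic broth microdilution MIC in 95% serum (plus 5% CAMHB) divided by the mean MIC in 95% serum ultrafiltrate (plus 5% CAMHB). The ultrafiltrate was prepared with a 50 kDa cutoff that excludes albumin. Replicates were 8 per condition, or 4 to 8 for mouse. The same data give % bound = (1 − MIC ultrafiltrate/MIC serum) × 100.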

[5] = Protein binding in dog serum by broth microdilution method; assay type: ADME, cell-free, Canis lupus familiaris; conditions: read-out: PB (converted); outline: as §1
[6] = tested on: Staphylococcus aureus; test: Antibacterial activity against Staphylococcus aureus ATCC 29213 grown in CAMHB medium by broth microdilution method in presence of 50 ug/ml CaCl2 and 95% mouse serum ultrafiltrate; assay type: functional; outline: as §2
[7] = tested on: Staphylococcus aureus; test: Antibacterial activity against Staphylococcus aureus ATCC 29213 grown in CAMHB medium by broth microdilution method in presence of 50 ug/ml CaCl2 and 95% human serum; assay type: functional; outline: as §2
[8] = tested on: Staphylococcus aureus; test: Antibacterial activity against Staphylococcus aureus ATCC 29213 grown in CAMHB medium by broth microdilution method in presence of 50 ug/ml CaCl2 and 95% dog serum; assay type: functional; outline: as §2
[9] = Protein binding in mouse serum by broth microdilution method; assay type: ADME, cell-free; conditions: read-out: PB (converted); outline: as §1
[10] = tested on: Staphylococcus aureus; test: Ratio of MIC for Staphylococcus aureus ATCC 29213 grown in CAMHB medium in presence of 95% dog serum to MIC for Staphylococcus aureus ATCC 29213 in presence of 95% dog serum ultrafiltrate; assay type: functional; outline: as §3
[11] = tested on: Staphylococcus aureus; test: Antibacterial activity against Staphylococcus aureus ATCC 29213 grown in CAMHB medium by broth microdilution method in presence of 50 ug/ml CaCl2 and 95% human serum ultrafiltrate; assay type: functional; outline: as §2
[12] = tested on: Staphylococcus aureus; test: Antibacterial activity against Staphylococcus aureus ATCC 29213 grown in CAMHB medium by broth microdilution method in presence of 50 ug/ml CaCl2 and 95% rat serum; assay type: functional; outline: as §2
[13] = tested on: Staphylococcus aureus; test: Antibacterial activity against Staphylococcus aureus ATCC 29213 grown in CAMHB medium by broth microdilution method in presence of 50 ug/ml CaCl2 and 95% rat serum ultrafiltrate; assay type: functional; outline: as §2
[14] = Protein binding in rat serum by broth microdilution method; assay type: ADME, cell-free; conditions: read-out: PB (converted); outline: as §1
[15] = tested on: Staphylococcus aureus; test: Ratio of MIC for Staphylococcus aureus ATCC 29213 grown in CAMHB medium in presence of 95% rat serum to MIC for Staphylococcus aureus ATCC 29213 in presence of 95% rat serum ultrafiltrate; assay type: functional; outline: as §3
[16] = tested on: Staphylococcus aureus; test: Antibacterial activity against Staphylococcus aureus ATCC 29213 grown in CAMHB medium by broth microdilution method in presence of 50 ug/ml CaCl2 and 95% dog serum ultrafiltrate; assay type: functional; outline: as §2
[17] = tested on: Staphylococcus aureus; test: Ratio of MIC for Staphylococcus aureus ATCC 29213 grown in CAMHB medium in presence of 95% mouse serum to MIC for Staphylococcus aureus ATCC 29213 in presence of 95% mouse serum ultrafiltrate; assay type: functional; outline: as §3

With CCCCCCCCCC(=O)N[C@@H](Cc1c[nH]c2ccccc12)C(=O)N[C@H](CC(N)=O)C(=O)N[C@@H](CC(=O)O)C(=O)N[C@@H]1C(=O)NCC(=O)N[C@@H](CCCN)C(=O)N[C@@H](CC(=O)O)C(=O)N[C@H](C)C(=O)N[C@@H](CC(=O)O)C(=O)NCC(=O)N[C@H](CO)C(=O)N[C@@H]([C@H](C)CC(=O)O)C(=O)N[C@@H](CC(=O)c2ccccc2N)C(=O)O[C@@H]1C as the molecule, how does the fraction unbound [1] read?
Its fraction unbound is 0.171.

What about the MIC [2] of the same molecule?
The MIC was 12.5 µg/mL.

What about the MIC [3] of the same molecule?
Its MIC is 0.975 µg/mL.

What about the Ratio [4] of the same molecule?
The Ratio was 5.8.

And the fraction unbound [5]?
The fraction unbound was 0.255.

What about the MIC [6] of the same molecule?
Its MIC is 3 µg/mL.

What about the MIC [7] of the same molecule?
Its MIC is 3 µg/mL.

And the MIC [8]?
The MIC was 2.5 µg/mL.

What about the fraction unbound [9] of the same molecule?
The fraction unbound was 0.24.

And the Ratio [10]?
The Ratio was 3.9.

What about the MIC [11] of the same molecule?
Its MIC is 0.513 µg/mL.

And the MIC [12]?
The MIC was 1.56 µg/mL.

And the MIC [13]?
The MIC was 0.538 µg/mL.

What about the fraction unbound [14] of the same molecule?
The fraction unbound was 0.344.

And the Ratio [15]?
The Ratio was 2.9.

And the MIC [16]?
The MIC was 0.638 µg/mL.

What about the Ratio [17] of the same molecule?
Its Ratio is 4.2.
